High-throughput results deposited in PubChem by several laboratories.
In the library only some 4.7% were active in any assay of this set; here they are far more common.
IMP-1 inh: blocks Pseudomonas aeruginosa IMP-1 metallo-beta-lactamase; purified IMP-1, nitrocefin hydrolysis, epi-absorbance fluorescence; inhibition, % at 5.6 µM; 290,000 compounds, 0.45% hits; AID 1556;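 active means inhibition above the mean plus 3 SD of all compounds in the same screening run, cut at about 4.5% in these data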;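 further: 0% = IMP-1 with DMSO and 100% = DMSO wells lacking enzyme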
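Assay system: purified IMP-1; Quantity: IMP-1 0.2 nM before substrate addition; Medium: HEPES buffer pH 7.1 with ZnSO4 and Brij 35; Incubation: 15 min enzyme–compound preincubation, then 25 min nitrocefin reaction, 25 °C; Signal: fluorescence quenching readout, ex 480/em 530 nm; Controls: DMSO with and without IMP-1; Repeats: singlicate testing.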
VIM-2 inhibitor: inhibitors of Pseudomonas aeruginosa VIM-2 metallo-beta-lactamase; purified VIM-2, nitrocefin hydrolysis, epi-absorbance fluorescence; inhibition, % at 5.6 µM; 290,000 compounds, 0.89% hits; AID 1527;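 active means inhibition above the mean of all tested compounds plus 3 SD, cutoff set per screening run, cut at about 7.5% in these data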;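 further: red hydrolysis product quenches plate fluorescence so inhibitors raise well fluorescence; 0% = enzyme with DMSO and 100% = DMSO without enzyme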
aSyn 5UTR inh: 5' untranslated region of α-synuclein, MLPCN primary screen. inhibition, % (tested at 7.5 µM). 300,000 compounds, 0.82% hits. AID 1813. alpha-synuclein 5'UTR reporter, inhibitor activity; in the data active means inhibition above about 60%;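 further: H4 neuroglioblastoma cells stably carrying SNCA 5'UTR luciferase fusion; 0% = DMSO wells and 100% = positive control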
Mdm2-MdmX inh: human Mdm2/MdmX binding inhibition. SaOS-2 split-luciferase Mdm2/MdmX complementation, luminescence. inhibition, % at 8 µM. 330,000 compounds, 3% hits;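 active means inhibition of at least 50% at 8 µM in the primary screen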
Target sequence (O15151 whole entry, looked up): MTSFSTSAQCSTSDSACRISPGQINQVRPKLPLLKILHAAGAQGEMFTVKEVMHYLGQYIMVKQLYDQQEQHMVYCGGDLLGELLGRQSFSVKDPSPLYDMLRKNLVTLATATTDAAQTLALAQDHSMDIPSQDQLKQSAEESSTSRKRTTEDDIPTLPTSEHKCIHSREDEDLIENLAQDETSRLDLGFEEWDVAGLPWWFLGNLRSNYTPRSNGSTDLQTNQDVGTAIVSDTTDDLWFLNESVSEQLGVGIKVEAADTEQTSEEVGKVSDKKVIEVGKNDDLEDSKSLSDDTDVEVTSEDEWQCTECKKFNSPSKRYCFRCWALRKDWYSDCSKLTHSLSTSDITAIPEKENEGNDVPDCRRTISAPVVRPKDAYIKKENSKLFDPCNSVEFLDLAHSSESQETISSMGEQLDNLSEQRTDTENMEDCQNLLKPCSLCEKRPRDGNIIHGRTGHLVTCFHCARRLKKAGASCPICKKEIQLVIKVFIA
Target sequence (Q00987 whole entry, looked up): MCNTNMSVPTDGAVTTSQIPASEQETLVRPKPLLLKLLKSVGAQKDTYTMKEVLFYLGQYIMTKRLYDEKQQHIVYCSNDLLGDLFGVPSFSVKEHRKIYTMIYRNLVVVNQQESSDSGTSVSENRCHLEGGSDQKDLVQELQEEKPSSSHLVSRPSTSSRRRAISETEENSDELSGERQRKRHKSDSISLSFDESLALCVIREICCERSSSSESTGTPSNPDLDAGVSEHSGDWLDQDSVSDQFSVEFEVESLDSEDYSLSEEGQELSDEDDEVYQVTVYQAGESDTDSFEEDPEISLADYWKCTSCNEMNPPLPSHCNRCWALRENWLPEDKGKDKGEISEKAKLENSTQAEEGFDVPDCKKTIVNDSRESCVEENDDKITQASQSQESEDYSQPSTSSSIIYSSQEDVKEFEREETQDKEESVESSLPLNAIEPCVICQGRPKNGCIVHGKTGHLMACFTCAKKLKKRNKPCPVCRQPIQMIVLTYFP
Jurkat NFkB inh: lowers PMA/ionomycin-induced NF-kB signal in Jurkat cells; 330,000 compounds, 0.53% hits; PMA/ionomycin-induced NF-kB luciferase reporter, luminescence; AID 435003; inhibition, % at 4 µM; in the data active means inhibition above about 50%
697 NFkB inh: inhibitors of the PMA/ionomycin-induced NF-kB reporter in 697 B cells; 697 B-cell NF-kB luciferase reporter, 16 h; inhibition, % at 4 µM; 330,000 compounds, 0.33% hits; in the data active means inhibition above about 35%
697 NFkB conf: lowers PMA/ionomycin-induced NF-kB signal in 697 B cells. inhibition, % at 4 µM. 2,000 compounds, 35% hits. shares compounds with 697 NFkB inh. 697 B-cell NF-kB luciferase, 16 h; in the data active means inhibition mostly above about 28%, no sharp cut-off; inactive means mostly below about 22%
* = called active by the depositor; i = inactive; . = no result given.

SMILES | IMP-1 inh | VIM-2 inhibitor | aSyn 5UTR inh | Mdm2-MdmX inh | Jurkat NFkB inh | 697 NFkB inh | 697 NFkB conf
C=C(C)Cn1c(-c2cccc([N+](=O)[O-])c2)n[nH]c1=S | -3.1 | 2.9 | 31.0 | -21.9 | 1.1 | -4.4 | .
O=C(Cn1c(NCCCO)nc2ccccc21)c1ccc(Cl)cc1 | 0.6 | 0.2 | 7.9 | 18.1 | -14.3 | -2.5 | .
O=C(O)c1ccc(Nc2cnc3ccccc3n2)cc1 | -1.3 | -2.4 | -9.6 | -13.2 | -5.4 | -89.6 | .
COc1ccc(C=C(C(C)=O)C(C)=O)cc1OC | -5.6 | -5.2 | -5.5 | 11.3 | -8.5 | 42.7* | 30.3*
COc1ccc(CNC(=O)C(=O)NCCCn2ccnc2)cc1 | -3.6 | -4.2 | 22.6 | -11.9 | 0.2 | 37.5* | 19.6
CC(C)c1nc2oc3c(NCC4CCCO4)ncnc3c2c2c1CCC2 (configuration not stated) | -3.2 | 1.9 | 23.0 | 27.5 | 6.8 | 42.1* | 24.5
Cc1nc2ccccc2c(=O)n1/N=C1\C(=O)N(C)c2ccccc21 | -0.4 | 1.6 | -83.2 | 42.0 | -7.0 | 58.4* | 7.5
CC(=O)N1CCc2cc(S(=O)(=O)NC(Cc3ccccc3)C(=O)NCCN3CCCCC3C)ccc21 (configuration not stated) | -2.0 | -1.6 | -3.4 | 0.8 | 4.1 | 6.5 | .
O=C(COC(=O)c1ccccc1NCCO)NCc1cccs1 | . | . | 0.3 | 0.1 | 5.0 | -29.5 | .
COc1ccc(NC(=S)NCc2ccccc2)c(OC)c1 | -2.0 | -3.4 | -3.0 | 6.8 | -2.7 | 42.8* | 29.9*
CC(C)(C)C(=O)Nc1sc(-c2ccccc2)cc1C(=O)O | -0.3 | -1.0 | -87.0 | 19.4 | -19.7 | i | i
CCn1cc(C(=O)O)c(=O)c2cnc(N3CCN(C(=S)NC(=O)c4ccc(Cl)cc4)CC3)nc21 | -3.3 | -3.9 | 18.4 | 22.0 | 18.5 | 38.0* | -1.2
CCOC(=O)N1CCC(N2CCN(S(=O)(=O)c3ccc([N+](=O)[O-])cc3)CC2)CC1 | -2.8 | -1.6 | 5.1 | 7.7 | 5.6 | 35.2* | -9.7
Cc1cccn2c(=O)c3cc(C(=O)NCC4CCCO4)c(=N)n(CCc4ccccc4)c3nc12 (configuration not stated) | -4.5 | 0.0 | -100.8 | 12.2 | -21.8 | -19.4 | .
Cc1nc(N2CCN(C)CC2)c2sc(=S)n(-c3ccccc3)c2n1 | -3.2 | -2.5 | -31.2 | 4.0 | -5.1 | -4.0 | .
CCc1cc(=O)oc2cc(C)cc(OC(C)C(=O)NCCCN3CCCC3=O)c12 (configuration not stated) | -2.5 | -0.3 | -8.4 | 12.5 | 4.9 | 9.1 | .
CCn1cc(C(=O)O)c(=O)c2cc(F)c(N3CCN(C(=S)NC(=O)c4ccc(Br)cc4)CC3)cc21 | -1.5 | -4.5 | 3.5 | 9.7 | -21.1 | 38.2* | 11.2
CCn1cc([N+](=O)[O-])c(C(=O)N2N=C(c3ccc(OC)cc3OC)CC2c2ccccc2O)n1 (configuration not stated) | -0.4 | -1.3 | 25.5 | 14.6 | 16.4 | 11.6 | .
N#CCSc1n[nH]c2nc3c(c(=O)n12)C1(CCCC1)Cc1ccccc1-3 | -2.0 | -3.2 | -11.9 | 0.3 | 1.2 | 37.0* | 3.5
CCOc1ccc2nc(N(CCCN(C)C)C(=O)c3ccc(S(=O)(=O)N4CCc5ccccc5C4)cc3)sc2c1 | -2.4 | -0.9 | 20.2 | 48.6 | -25.9 | -18.6 | .
CCOC(=O)[C@H]1[C@H]2COc3ccccc3[C@@H]2N2C(=O)c3ccc(C)cc3NC(=O)[C@@]12C | . | . | . | 25.3 | 11.3 | 36.1* | 18.5
CCn1c(=O)c2cc(C(=O)NC(C)C)sc2c2ccccc21 | 0.0 | 5.7 | -79.1 | 36.1 | 4.3 | 37.4* | 28.4*
O=C(NC1=NCCS1)c1ccc(Cl)c(Cl)c1 | -2.3 | -2.2 | -101.4 | -109.7 | -147.0 | -254.5 | -186.3
C#CCOc1ccc(C2C(C#N)=C(N)Oc3cc(O)ccc32)cc1 (configuration not stated) | -3.1 | -1.3 | 6.8 | 20.0 | 2.0 | 13.6 | .
COc1ccc(NC(=O)c2ccccc2N2C(=O)C3C4C=CC(C5CC45)C3C2=O)c(OC)c1 (configuration not stated) | -0.4 | 0.0 | 11.8 | -2.2 | -6.4 | -19.1 | .
SMILES | IMP-1 inh | VIM-2 inhibitor | aSyn 5UTR inh | Mdm2-MdmX inh | Jurkat NFkB inh | 697 NFkB inh | 697 NFkB conf
CCCOc1ccc(NC(=O)C(=O)NCCCn2ccnc2)cc1 | -5.1 | -2.0 | 30.7 | -6.8 | 10.8 | 56.0* | 53.4*
COc1ccc2nc(NC(=O)Nc3ccccc3OC)sc2c1 | -1.8 | -3.4 | -88.8 | -65.6 | -78.0 | -295.6 | -365.5
COc1cccc(NC(=O)C2CCCN2S(=O)(=O)c2ccc3c(c2)n(C)c(=O)c(=O)n3C)c1 (configuration not stated) | 0.0 | -1.4 | 11.3 | -8.0 | 2.0 | 12.1 | .
CN(C)CCCN(C(=O)c1ccc([N+](=O)[O-])o1)c1nc2cc3c(cc2s1)OCO3 | -2.7 | -0.5 | -9.4 | 10.5 | -15.0 | 17.0 | .
COc1ccc(NC(=O)C2CCCN2C(=O)OCc2ccccc2)c(OC)c1 (configuration not stated) | -1.6 | -1.1 | -2.5 | 11.0 | -11.7 | 35.8* | 17.6
COc1cc(OC)c(/C=N/NC(N)=S)cc1Br | 0.4 | 1.9 | 19.8 | 25.4 | -8.7 | 55.2* | 18.0*
Cc1nn(C(C)(C)C)c(OC(=O)c2ccc(Br)o2)c1Sc1ccccc1 | 0.4 | -0.3 | -31.8 | 22.2 | 8.8 | 36.3* | 31.1*
COc1cc2cccc(OC)c(=O)c2c(O)c1OC | -2.4 | 1.3 | -70.3 | -39.7 | -19.3 | 2.8 | .
COc1cc(CNC(=O)c2cc(C(=O)NCc3cc(OC)cc(OC)c3)n(C)n2)cc(OC)c1 | . | . | . | 27.0 | 8.0 | 16.6 | .
COc1ccccc1/C=N\NC(=O)c1c(C)nc2ccc(Cl)cn12 | -4.5 | -1.4 | -12.6 | 14.4 | 3.0 | 1.2 | .
CC(C)CCn1c(O)c(N=Nc2ccccn2)c2ccccc21 | -3.6 | -3.4 | -60.5 | -2.2 | -9.7 | -22.9 | .
CCOC(=O)N1CCC(N2CC34C=CC(O3)C(C(=O)Nc3ccc(OCC)cc3)C4C2=O)CC1 (configuration not stated) | -1.5 | -3.7 | 1.0 | -3.5 | -2.4 | -1.6 | .
Nc1cc(S(=O)(=O)Nc2ccccc2Cl)ccc1N1CCCCC1 | . | . | . | -30.6 | 3.0 | -21.0 | .
CCCSc1ccc([C@H]2N[C@@](CC(C)C)(C(=O)OC)[C@H]3C(=O)N(CC)C(=O)[C@@H]23)cc1 | . | . | . | 13.4 | -4.4 | 13.1 | .
Cc1ccc(/C=C/c2nc3ccccc3c(=O)[nH]2)cc1 | -2.5 | -2.5 | 67.8* | -40.5 | -73.5 | -253.6 | -254.8
Cc1cc(C)nc(Sc2ccc([N+](=O)[O-])cc2[N+](=O)[O-])n1 | -1.2 | -2.0 | -16.7 | 39.4 | -14.1 | 40.7* | 29.3*
O=C(COC(=O)C1CCN(S(=O)(=O)c2ccc3c(c2)OCCO3)CC1)NC1CCCCC1 | . | . | 6.0 | 19.9 | 8.2 | 35.6* | 10.2
O=C(O)c1ccc(N/N=C/c2cccc(C(F)(F)F)c2)cc1 | -0.6 | 1.6 | -99.1 | 4.4 | -19.5 | -443.0 | 17.8
CC(=O)N1CCN(C(=O)c2cc(C)nc3ccccc23)CC1 | -1.3 | -2.2 | 2.9 | 23.1 | 5.9 | 8.7 | .
CNC(=O)COC(=O)c1cccnc1SC | -4.2 | -3.3 | 4.5 | 20.8 | 5.3 | 35.3* | 11.6
